Measured values taken from ChEMBL document CHEMBL3580656, “Chrodrimanins I and J from the Antarctic Moss-Derived Fungus Penicillium funiculosum GWT2-24” (J Nat Prod, 2015).

Tests used:
Staphylococcus aureus = assay: Antibacterial activity against Staphylococcus aureus; type: functional
HeLa = assay: Cytotoxicity against human HeLa cells by sulforhodamine B assay; type: functional, cell-based
Procedure, shortened: (§1)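 Four human lines tested (K562, HL-60, HeLa, A-549) with adriamycin as positive control. Potency is expressed as IC50.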

K562 = assay: Cytotoxicity against human K562 cells by sulforhodamine B assay; type: functional, cell-based; procedure, shortened: as §1
Influenza A virus = assay: Antiviral activity against influenza A virus (A/Puerto Rico/8/34(H1N1)) infected in MDCK cells incubated for 48 hrs assessed as inhibition of virus-induced cytopathic effect by crystal violet staining assay; type: functional, organism-based; settings: A/Puerto Rico/8/1934(H1N1)
Procedure, shortened: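 Ribavirin served as the positive control. The value is reported as an IC50 in μM.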

HL-60 = assay: Cytotoxicity against human HL60 cells by sulforhodamine B assay; type: functional, cell-based; procedure, shortened: as §1
Escherichia coli = assay: Antibacterial activity against Escherichia coli; type: functional
A549 = assay: Cytotoxicity against human A549 cells by sulforhodamine B assay; type: functional, cell-based; procedure, shortened: as §1

Row | Compound | MIC (Staphylococcus aureus) | IC50 (HeLa) | IC50 (K562) | IC50 (Influenza A virus) | IC50 (HL-60) | MIC (Escherichia coli) | IC50 (A549)
1 | CC1(C)C(=O)CC[C@@]2(C)[C@H]1CC[C@]1(C)Oc3cc(O)c4c(c3C[C@@H]21)C[C@@H](O)CC4=O | > 600 µg/mL | > 50 µM | > 50 µM | > 200 µM | > 50 µM | > 600 µg/mL | > 50 µM
2 | CC1(C)C(=O)C=C[C@@]2(C)[C@H]1CC[C@]1(C)Oc3cc(O)c4c(c3C[C@@H]21)C[C@@H](O)CC4=O | > 600 µg/mL | > 50 µM | > 50 µM | > 200 µM | > 50 µM | > 600 µg/mL | > 50 µM
3 | C[C@@H]1Cc2c3c(cc(O)c2C(=O)O1)O[C@@]1(C)[C@@H](O)C[C@H]2C(C)(C)C(=O)C=C[C@]2(C)[C@@H]1C3 | > 600 µg/mL | > 50 µM | > 50 µM | 21 µM | > 50 µM | > 600 µg/mL | > 50 µM
4 | C[C@H]1OC(=O)c2c(O)cc3c(c2[C@H]1O)C[C@H]1[C@@]2(C)C=CC(=O)C(C)(C)[C@@H]2C[C@H](O)[C@]1(C)O3 | > 600 µg/mL | > 50 µM | > 50 µM | > 200 µM | > 50 µM | > 600 µg/mL | > 50 µM
5 | CC(=O)O[C@@H]1c2c3c(cc(O)c2C(=O)O[C@@H]1C)O[C@@]1(C)[C@@H](O)C[C@H]2C(C)(C)C(=O)C=C[C@]2(C)[C@@H]1C3 | > 600 µg/mL | > 50 µM | > 50 µM | 55 µM | > 50 µM | > 600 µg/mL | > 50 µM
6 | C[C@@H]1Cc2c3c(cc(O)c2C(=O)O1)O[C@@]1(C)[C@@H](O)C[C@H]2C(C)(C)[C@@H](O)CC[C@]2(C)[C@@H]1C3 | > 600 µg/mL | > 50 µM | > 50 µM | 57 µM | > 50 µM | > 600 µg/mL | > 50 µM
7 | C[C@@H]1Cc2c3c(cc(O)c2C(=O)O1)O[C@@]1(C)[C@@H](O)C[C@H]2C(C)(C)C(=O)CC[C@]2(C)[C@@H]1C3 | > 600 µg/mL | > 50 µM | > 50 µM | > 200 µM | > 50 µM | > 600 µg/mL | > 50 µM
